In ChEMBL document CHEMBL4229344 (Eur J Med Chem, 2018):
Active and inactive are the calls of the source. No cut-off for these calls is given here.

How the values were obtained:
[1] = biological target: T1, Platelet-derived growth factor receptor alpha (Homo sapiens, UniProt P16234); settings: 1 uM
[2] = Cmax in Sprague-Dawley rat at 10 mg/kg, po; assay type: ADME, organism-based; set-up: dose 10 mg/kg, route oral; settings: in vivo
Outline: (§1)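 Male Sprague-Dawley rats, 6–8 weeks old and fasted overnight, dosed IV at 1 mg/kg or PO at 10 mg/kg. Formulation was 5% DMSO/40% PEG400/55% saline (1 mg/mL). Jugular blood collected on heparin from 1 min to 8 h (IV) or 5 min to 24 h (PO). Plasma separated by centrifugation at 2–8 °C and stored at −80 °C.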

EOL1 [3] = assay: Antitumor activity against human EOL-1 cells xenografted in nu/nu mouse assessed as tumor growth inhibition at 50 mg/kg/day, ip; assay type: functional; settings: read-out: TGI
Outline: (§2)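 Female nu/nu mice (6 weeks) given subcutaneous right-flank injection of 5 million EOL-1 cells in PBS/Matrigel 1:1. At 200–400 mm3 tumors, randomized to groups of 6 and dosed daily i.p. for 14 days at 25, 50 or 100 mg/kg/d in 0.5% methylcellulose/0.4% Tween80. Tumor volume = W²×L/2, measured daily.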

EOL1 [4] = assay: Antitumor activity against human EOL-1 cells xenografted in nu/nu mouse assessed as tumor growth inhibition at 25 mg/kg/day, ip; assay type: functional; settings: read-out: TGI
Outline: as §2

[5] = Tmax in Sprague-Dawley rat at 10 mg/kg, po; assay type: ADME, organism-based; settings: in vivo
Outline: as §1

[6] = biological target: T1, Platelet-derived growth factor receptor alpha; settings: NCI-H1703, 1 uM
[7] = Cytotoxicity against mouse BA/F3 cells after 72 hrs by CellTiter-Glo or CCK-8 assay; assay type: cell-based, BaF3
Outline: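 Parental BaF3 or IL-3-independent TEL-kinase BaF3 lines, made by retroviral infection and puromycin selection, grown in RPMI 1640 with 10% FBS. Cells seeded at 1–3 × 10^4 cells/mL with serial compound concentrations for 72 h. Viability read by CellTiter-Glo luminescence or CCK-8 absorbance at 450/655 nm and normalised to DMSO. GI50 obtained by triplicate testing with linear regression. Selectivity is the ratio of the two GI50 values.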

[8] = biological target: T1, Platelet-derived growth factor receptor alpha; settings: NCI-H1703, 1 uM; remark: listed apart in the source
[9] = AUC (0 to infinity) in Sprague-Dawley rat at 10 mg/kg, po; assay type: ADME, organism-based; set-up: dose 10 mg/kg, route oral, time infinity; settings: in vivo
Outline: (§3)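 Male Sprague-Dawley rats (6–8 weeks) fasted overnight, dosed IV or orally; compound dissolved in 5% DMSO/40% PEG400/55% saline (dosing solution 1 mg/mL). Blood (~0.2 mL) from jugular vein into heparin; IV sampling 1 min–8 h, oral 5 min–24 h. Plasma separated by centrifugation at 2–8 °C, stored at −80 °C until analysis.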

NCI-H1703 [10] = assay: Antiproliferative activity against human NCI-H1703 cells after 72 hrs by CellTiter-Glo or CCK-8 assay; assay type: functional; settings: NCI-H1703, 72 h
Outline: (§4)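 Cells in RPMI 1640 with 10% FBS at 37 °C, 5% CO2, seeded at 1–3 × 10^4 cells/mL with serial compound dilutions for 72 h. Viability read by CellTiter-Glo luminescence or CCK-8 absorbance (450/655 nm), normalized to DMSO control.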

[11] = biological target: T1, Platelet-derived growth factor receptor alpha; settings: NCI-H1703, 1 uM; remark: listed apart in the source
[12] = AUC (0 to t) in Sprague-Dawley rat at 10 mg/kg, po; assay type: ADME, organism-based; settings: in vivo
Outline: as §3

[13] = biological target: T1, Platelet-derived growth factor receptor alpha; settings: 1 uM; remark: listed apart in the source
[14] = Tmax in Sprague-Dawley rat at 1 mg/kg, iv; assay type: ADME, organism-based; settings: in vivo
Outline: as §1

[15] = AUC (0 to t) in Sprague-Dawley rat at 1 mg/kg, iv; assay type: ADME, organism-based; settings: in vivo
Outline: as §3

[16] = Oral bioavailability in Sprague-Dawley rat at 10 mg/kg; assay type: ADME, organism-based; settings: in vivo
Outline: as §1

Mus musculus = assay: Toxicity in nu/nu mouse xenografted with human EOL-1 cells assessed as change in body weight at 25 to 100 mg/kg/day, ip; assay type: organism-based; settings: in vivo
Outline: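 Female nu/nu mice, 6 weeks old, implanted subcutaneously in the right flank with 5 million EOL-1 cells in PBS/Matrigel 1:1. At tumour size 200–400 mm³, mice randomised into groups of 6 and given daily IP doses of 25, 50 or 100 mg/kg in 0.5% methylcellulose/0.4% Tween80, or vehicle, for 14 days. Body weight measured daily and normalised to initial weight; mean ± SEM.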

[17] = biological target: T1, Platelet-derived growth factor receptor alpha; settings: 100 nM
EOL1 [18] = assay: Antiproliferative activity against human EOL-1 cells after 72 hrs by CellTiter-Glo or CCK-8 assay; assay type: functional; settings: EOL1, 72 h
Outline: as §4

[19] = Cmax in Sprague-Dawley rat at 1 mg/kg, iv; assay type: ADME, organism-based; set-up: dose 1 mg/kg, route intravenous; settings: in vivo
Outline: as §1

NCI-H1703 [20] = assay: Antiproliferative activity against human NCI-H1703 cells after 72 hrs in presence of PDGF-AA by CellTiter-Glo or CCK-8 assay; assay type: functional; settings: NCI-H1703, 72 h
Outline: as §4

EOL1 [21] = assay: Antitumor activity against human EOL-1 cells xenografted in nu/nu mouse assessed as tumor growth inhibition at 100 mg/kg/day, ip; assay type: functional; settings: read-out: TGI
Outline: as §2

[22] = AUC (0 to infinity) in Sprague-Dawley rat at 1 mg/kg, iv; assay type: ADME, organism-based; set-up: dose 1 mg/kg, time infinity, route intravenous; settings: in vivo
Outline: as §3

T1 sequence (P16234 whole entry): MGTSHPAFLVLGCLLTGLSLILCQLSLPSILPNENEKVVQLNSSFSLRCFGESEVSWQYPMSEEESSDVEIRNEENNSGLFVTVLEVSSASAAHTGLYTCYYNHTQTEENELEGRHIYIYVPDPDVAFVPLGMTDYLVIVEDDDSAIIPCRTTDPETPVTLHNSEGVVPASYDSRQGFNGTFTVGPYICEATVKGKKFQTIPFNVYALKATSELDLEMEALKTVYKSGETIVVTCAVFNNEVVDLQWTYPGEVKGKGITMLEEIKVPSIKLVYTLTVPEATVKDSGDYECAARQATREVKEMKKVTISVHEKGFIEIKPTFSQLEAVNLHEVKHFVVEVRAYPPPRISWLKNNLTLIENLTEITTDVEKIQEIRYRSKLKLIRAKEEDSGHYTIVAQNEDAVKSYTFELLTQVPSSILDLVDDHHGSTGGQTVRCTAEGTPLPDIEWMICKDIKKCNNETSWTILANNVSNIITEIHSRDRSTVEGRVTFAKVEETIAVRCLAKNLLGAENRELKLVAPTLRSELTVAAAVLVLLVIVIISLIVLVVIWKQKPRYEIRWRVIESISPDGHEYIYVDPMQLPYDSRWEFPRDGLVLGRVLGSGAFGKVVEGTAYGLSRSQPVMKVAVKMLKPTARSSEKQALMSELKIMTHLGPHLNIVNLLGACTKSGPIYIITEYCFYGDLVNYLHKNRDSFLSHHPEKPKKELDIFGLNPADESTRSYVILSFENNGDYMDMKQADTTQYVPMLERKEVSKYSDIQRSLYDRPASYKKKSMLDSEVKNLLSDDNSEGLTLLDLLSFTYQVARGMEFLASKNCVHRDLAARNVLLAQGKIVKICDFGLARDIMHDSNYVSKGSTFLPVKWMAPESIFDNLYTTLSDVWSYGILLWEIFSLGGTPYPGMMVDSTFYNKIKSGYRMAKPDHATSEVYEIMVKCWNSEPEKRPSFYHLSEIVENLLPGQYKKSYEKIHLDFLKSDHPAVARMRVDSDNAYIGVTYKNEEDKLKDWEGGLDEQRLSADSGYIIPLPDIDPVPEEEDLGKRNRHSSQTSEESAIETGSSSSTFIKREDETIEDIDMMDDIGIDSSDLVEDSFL

Question: Which inhibition [1] does the source give for `Cc1ccc(NC(=O)c2ccc(CN3CCN(C)CC3)cc2)cc1Nc1nccc(-c2cccnc2)n1` [IMATINIB] here?
Answer: Active

Question: And the Cmax [2]?
Answer: 531 ng/mL

Question: And the inhibition in vivo at 50 mg/kg/day (EOL1 [3])?
Answer: 100%

Question: And the inhibition in vivo at 25 mg/kg/day (EOL1 [4])?
Answer: 99.9%

Question: And the Tmax [5]?
Answer: 6.67 h

Question: And the inhibition [6]?
Answer: Active

Question: What about the GI50 at 72 h [7] of the same compound?
Answer: > 10000 nM

Question: And the inhibition [8]?
Answer: Active

Question: What about the AUC(0-inf) [9] of the same compound?
Answer: 6650 ng·h/mL

Question: What about the GI50 (NCI-H1703 [10]) of the same compound?
Answer: 2100 nM

Question: What about the inhibition [11] of the same compound?
Answer: Active

Question: And the AUC(0-t) [12]?
Answer: 6460 ng·h/mL

Question: And the inhibition [13]?
Answer: Active

Question: And the Tmax [14]?
Answer: 1.02 min

Question: And the AUC(0-t) [15]?
Answer: 856 ng·h/mL

Question: What about the bioavailability [16] of the same compound?
Answer: 76.5%

Question: What about the Activity (Mus musculus) of the same compound?
Answer: Toxic

Question: And the inhibition [17]?
Answer: inactive

Question: What about the GI50 (EOL1 [18]) of the same compound?
Answer: < 1 nM

Question: What about the Cmax [19] of the same compound?
Answer: 547 ng/mL

Question: What about the GI50 (NCI-H1703 [20]) of the same compound?
Answer: 230 nM

Question: And the inhibition in vivo at 100 mg/kg/day (EOL1 [21])?
Answer: 100%

Question: And the AUC(0-inf) [22]?
Answer: 869 ng·h/mL
